Measured values from ChEMBL document CHEMBL5058577, “EUbOPEN Chemogenomics Library 2 (Multiplex)” (2022).

Tested on: U2OS
Assay: Multiplex assay against U2OS
Format: toxicity, cell-based
Details: human
Outline: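 Cells stained live at seeding with Hoechst33342, BioTracker Green Microtubule Cytoskeleton Dye, MitoTracker Red and Annexin V Alexa Fluor 680 were imaged on a CQ1 microscope at 37°C and 5% CO2 after compound addition. Their classification by CellPathfinder machine-learning gating ran from Hoechst high-intensity objects versus normal cells, to healthy, pyknosed or fragmented nuclei among normal cells, to mitotic or apoptotic among pyknosed cells. Tubulin, mitochondrial-mass and membrane-permeability phenotypes are per cents of healthy-nucleus cells.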

[1] = 12 h, 1 µM, compound concentration 1 uM, replicate 1
[2] = 12 h, 1 µM, compound concentration 1 uM, replicate 2
[3] = 12 h, 10 µM, compound concentration 10 uM, replicate 1
[4] = 12 h, 10 µM, compound concentration 10 uM, replicate 2
[5] = 24 h, 1 µM, compound concentration 1 uM, replicate 1
[6] = 24 h, 1 µM, compound concentration 1 uM, replicate 2
[7] = 24 h, 10 µM, compound concentration 10 uM, replicate 1
[8] = 24 h, 10 µM, compound concentration 10 uM, replicate 2
[9] = 48 h, 1 µM, compound concentration 1 uM, replicate 1
[10] = 48 h, 1 µM, compound concentration 1 uM, replicate 2
[11] = 48 h, 10 µM, compound concentration 10 uM, replicate 1
[12] = 48 h, 10 µM, compound concentration 10 uM, replicate 2

For `CN1CCC(C(=O)c2cccc(NC(=O)c3c(F)cc(F)cc3F)n2)CC1`, the “Population Apoptotic (%)” value [1] was 90%, the “Population Fragmented Nuclei (%)” value [1] was 20% and the “Population Healthy Nuclei (%)” value [1] was 70%. For the same compound, the “Population Hoechst High Intensity Objects (%)” value [1] was 2%, the “Population Membrane Permeable-Phenotype (%)” value [1] was 8% and the “Population Mitochondria Different-Phenotype (%)” value [1] was 3%. The “Population Mitotic Cells (%)” value [1] was 10%, the “Population Normal (%)” value [1] was 97% and the “Population Pyknosed Nuclei (%)” value [1] was 9%. For the same compound, the “Population Tubulin-Different-Phenotype (%)” value [1] was 5%, the “Total Cell Count” value [1] was 218 and the “Population Apoptotic (%)” value [2] was 57%. For the same compound, the “Population Healthy Nuclei (%)” value [2] was 71%, the “Population Hoechst High Intensity Objects (%)” value [2] was 1% and the “Population Membrane Permeable-Phenotype (%)” value [2] was 9%. For the same compound, the “Population Mitochondria Different-Phenotype (%)” value [2] was 11%, the “Population Mitotic Cells (%)” value [2] was 42% and the “Population Normal (%)” value [2] was 98%. The “Population Pyknosed Nuclei (%)” value [2] was 7%, the “Population Tubulin-Different-Phenotype (%)” value [2] was 6% and the “Total Cell Count” value [2] was 89. For the same compound, the “Population Apoptotic (%)” value [3] was 65%, the “Population Fragmented Nuclei (%)” value [3] was 27% and the “Population Healthy Nuclei (%)” value [3] was 63%. For the same compound, the “Population Hoechst High Intensity Objects (%)” value [3] was 1%, the “Population Membrane Permeable-Phenotype (%)” value [3] was 14% and the “Population Mitochondria Different-Phenotype (%)” value [3] was 13%. For the same compound, the “Population Mitotic Cells (%)” value [3] was 34%, the “Population Normal (%)” value [3] was 98% and the “Population Pyknosed Nuclei (%)” value [3] was 9%. The “Population Tubulin-Different-Phenotype (%)” value [3] was 12%, the “Total Cell Count” value [3] was 270 and the “Population Apoptotic (%)” value [4] was 64%. The “Population Fragmented Nuclei (%)” value [4] was 14%, the “Population Healthy Nuclei (%)” value [4] was 68% and the “Population Membrane Permeable-Phenotype (%)” value [4] was 15%. For the same compound, the “Population Mitochondria Different-Phenotype (%)” value [4] was 18%, the “Population Mitotic Cells (%)” value [4] was 35% and the “Population Pyknosed Nuclei (%)” value [4] was 16%. For the same compound, the “Population Tubulin-Different-Phenotype (%)” value [4] was 15%, the “Total Cell Count” value [4] was 103 and the “Population Apoptotic (%)” value [5] was 85%. The “Population Fragmented Nuclei (%)” value [5] was 22%, the “Population Healthy Nuclei (%)” value [5] was 67% and the “Population Hoechst High Intensity Objects (%)” value [5] was 2%. For the same compound, the “Population Membrane Permeable-Phenotype (%)” value [5] was 4%, the “Population Mitochondria Different-Phenotype (%)” value [5] was 3% and the “Population Mitotic Cells (%)” value [5] was 14%. For the same compound, the “Population Normal (%)” value [5] was 97%, the “Population Pyknosed Nuclei (%)” value [5] was 9% and the “Population Tubulin-Different-Phenotype (%)” value [5] was 3%. For the same compound, the “Total Cell Count” value [5] was 284, the “Population Apoptotic (%)” value [6] was 72% and the “Population Fragmented Nuclei (%)” value [6] was 18%. For the same compound, the “Population Healthy Nuclei (%)” value [6] was 71%, the “Population Hoechst High Intensity Objects (%)” value [6] was 0% and the “Population Membrane Permeable-Phenotype (%)” value [6] was 6%. The “Population Mitochondria Different-Phenotype (%)” value [6] was 10%, the “Population Mitotic Cells (%)” value [6] was 27% and the “Population Normal (%)” value [6] was 99%. The “Population Tubulin-Different-Phenotype (%)” value [6] was 0%, the “Total Cell Count” value [6] was 113 and the “Population Apoptotic (%)” value [7] was 82%. For the same compound, the “Population Fragmented Nuclei (%)” value [7] was 21%, the “Population Healthy Nuclei (%)” value [7] was 68% and the “Population Hoechst High Intensity Objects (%)” value [7] was 2%. The “Population Membrane Permeable-Phenotype (%)” value [7] was 8%, the “Population Mitochondria Different-Phenotype (%)” value [7] was 9% and the “Population Mitotic Cells (%)” value [7] was 17%. The “Population Normal (%)” value [7] was 97%, the “Population Pyknosed Nuclei (%)” value [7] was 9% and the “Population Tubulin-Different-Phenotype (%)” value [7] was 5%. The “Total Cell Count” value [7] was 298, the “Population Apoptotic (%)” value [8] was 66% and the “Population Fragmented Nuclei (%)” value [8] was 15%. The “Population Hoechst High Intensity Objects (%)” value [8] was 5%, the “Population Membrane Permeable-Phenotype (%)” value [8] was 10% and the “Population Mitochondria Different-Phenotype (%)” value [8] was 15%. The “Population Mitotic Cells (%)” value [8] was 33%, the “Population Normal (%)” value [8] was 94% and the “Population Pyknosed Nuclei (%)” value [8] was 15%. The “Population Tubulin-Different-Phenotype (%)” value [8] was 10%, the “Total Cell Count” value [8] was 126 and the “Population Apoptotic (%)” value [9] was 100%. The “Population Fragmented Nuclei (%)” value [9] was 17%, the “Population Healthy Nuclei (%)” value [9] was 70% and the “Population Hoechst High Intensity Objects (%)” value [9] was 2%. For the same compound, the “Population Membrane Permeable-Phenotype (%)” value [9] was 4%, the “Population Mitochondria Different-Phenotype (%)” value [9] was 1% and the “Population Mitotic Cells (%)” value [9] was 0%. For the same compound, the “Population Normal (%)” value [9] was 97%, the “Population Pyknosed Nuclei (%)” value [9] was 11% and the “Population Tubulin-Different-Phenotype (%)” value [9] was 2%. The “Total Cell Count” value [9] was 394, the “Population Apoptotic (%)” value [10] was 89% and the “Population Fragmented Nuclei (%)” value [10] was 29%. For the same compound, the “Population Healthy Nuclei (%)” value [10] was 57%, the “Population Hoechst High Intensity Objects (%)” value [10] was 5% and the “Population Membrane Permeable-Phenotype (%)” value [10] was 12%. The “Population Mitochondria Different-Phenotype (%)” value [10] was 8%, the “Population Mitotic Cells (%)” value [10] was 10% and the “Population Normal (%)” value [10] was 94%. For the same compound, the “Population Pyknosed Nuclei (%)” value [10] was 13%, the “Population Tubulin-Different-Phenotype (%)” value [10] was 4% and the “Total Cell Count” value [10] was 149. For the same compound, the “Population Apoptotic (%)” value [11] was 85%, the “Population Fragmented Nuclei (%)” value [11] was 18% and the “Population Healthy Nuclei (%)” value [11] was 69%. For the same compound, the “Population Hoechst High Intensity Objects (%)” value [11] was 3%, the “Population Membrane Permeable-Phenotype (%)” value [11] was 8% and the “Population Mitochondria Different-Phenotype (%)” value [11] was 3%. For the same compound, the “Population Mitotic Cells (%)” value [11] was 14%, the “Population Normal (%)” value [11] was 96% and the “Population Pyknosed Nuclei (%)” value [11] was 12%. For the same compound, the “Population Tubulin-Different-Phenotype (%)” value [11] was 3%, the “Total Cell Count” value [11] was 398 and the “Population Fragmented Nuclei (%)” value [12] was 15%. For the same compound, the “Population Membrane Permeable-Phenotype (%)” value [12] was 16%, the “Population Mitochondria Different-Phenotype (%)” value [12] was 10% and the “Population Pyknosed Nuclei (%)” value [12] was 14%. For the same compound, the “Population Tubulin-Different-Phenotype (%)” value [12] was 8% and the “Total Cell Count” value [12] was 189.
